Measurements reported in article PMC9488007 (Environmental Science and Ecotechnology, 2020).
≈ marks a conversion by molar mass, not a printed value. Where “and” joins values, the source holds several entries; their conditions need not be identical. Equal entries are not always repeated. Where two headings read alike, the source gives them in different places.

Key:
[1] = Desorption kinetics of bisphenols from bisphenol-attached PVC microplastics; format: physicochemical
In short: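 Bisphenol-loaded PVC from the adsorption step was placed in water or simulated intestinal fluid (NaCl 0.12 M, Na2CO3 0.02 M, sodium taurocholate 15.5 mM) in sealed 1 L glass bottles. Bottles were agitated rotationally at 200 rpm in an oil bath. Bisphenol was measured in filtered supernatant at intervals from 0 to 75 h. Run in triplicate.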

[2] = Desorption isotherms; format: physicochemical
[3] = Adsorption of bisphenols onto PVC microplastics; format: physicochemical; conditions: 1.5 g PVC microplastics in 1 L, 48 h, room temperature
In short: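 Each bisphenol was dissolved in ethanol, then diluted in a 1 L glass bottle to initial concentrations of 0 to 1.0 mg L-1. PVC microplastics were added, and bottles were shaken at 200 rpm until adsorption equilibrium. Supernatants were filtered through a glass microfiber filter before bisphenol quantification. Run in triplicate.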

[4] = test system: grass carp hepatocyte cell line, L8824; assay: cells; format: cell-based; conditions: for Cytotoxicity (proliferation reduction), L8824: high concentration (2 mg L^−1)
[5] = test system: human breast adenocarcinoma cells, MCF-7; assay: cells; format: cell-based; conditions: for Cytotoxicity (proliferation reduction), MCF-7: high concentration (2 mg L^−1)
[6] = water, ref Wu et al.^3; cited from earlier work
[7] = Physicochemical properties of the five bisphenols; conditions: calculated from log Kow and pKa
[8] = format: physicochemical; conditions: high concentration (2 mg L^−1)
[9] = read-out: IC50 to L8824, 72 h exposure, 291 K, MTT
[10] = read-out: IC50 to MCF-7, 72 h exposure, 311 K, MTT
[11] = Hepatocyte, 72 h, read-out: IC50 to L8824, 72 h exposure, 291 K, MTT
[12] = calculated for concentration desorbed in warm-I
[13] = calculated for concentration desorbed in water
[14] = Homo sapiens, MCF7, 72 h, read-out: IC50 to MCF-7, 72 h exposure, 311 K, MTT

SMILES | Fslow, slow fraction ([1]; cold-I, pH 7.5, 291 K) | krap, rapid desorption rate constant ([1]; cold-I, pH 7.5, 291 K) | kslow, slow desorption rate constant ([1]; cold-I, pH 7.5, 291 K) | kvs, very slow desorption rate constant ([1]; cold-I, pH 7.5, 291 K) | Fslow, slow fraction ([1]; warm-I, pH 6.5, 311 K) | Fvs, very slow fraction ([1]; warm-I, pH 6.5, 311 K) | krap, rapid desorption rate constant ([1]; warm-I, pH 6.5, 311 K) | kslow, slow desorption rate constant ([1]; warm-I, pH 6.5, 311 K) | kvs, very slow desorption rate constant ([1]; warm-I, pH 6.5, 311 K) | Fslow, slow fraction ([1]; water, pH 7.0, 291 K) | Fvs, very slow fraction ([1]; water, pH 7.0, 291 K) | krap, rapid desorption rate constant ([1]; water, pH 7.0, 291 K) | kslow, slow desorption rate constant ([1]; water, pH 7.0, 291 K) | kvs, very slow desorption rate constant ([1]; water, pH 7.0, 291 K) | kFd, Freundlich constant for desorption ([2]; warm-I (Table 2)) [mg^−1/n·L^−1/n·g^−1] | n, surface heterogeneity constant (desorption) ([2]; warm-I (Table 2)) | kFd, Freundlich constant for desorption ([2]; water (Table 2)) [mg^−1/n·L^−1/n·g^−1] | amount of bisphenol adsorbed on the PVC [3] [mg/g] | kFa, Freundlich constant for adsorption [6] [mg^−1/n·L^−1/n·g^−1] | n, surface heterogeneity constant (adsorption) [6] | further results
O=S(=O)(c1ccc(O)cc1)c1ccc(O)cc1 [BPS, bisphenol S] | 0.383±0.001 | 0.587±0.228 10^-2 h^-1 | 7.612±0.336 10^-4 h^-1 | 12.03±0.685 10^-5 h^-1 | 0.325±0.005 | <0.001 | 1.497±0.391 10^-2 h^-1 | 10.00±1.191 10^-4 h^-1 | 11.338±0.322 10^-5 h^-1 | 0.410±0.007 | 0.028±0.002 | 0.580±0.174 10^-2 h^-1 | 6.789±0.198 10^-4 h^-1 | <0.01 10^-5 h^-1 | 0.341 | 1.207 | 0.602 | 0.15 | 0.503 | 1.15 | Fvs, very slow fraction ([1]; cold-I, pH 7.5, 291 K): 0.085±0.002; IC50 to L8824 ([4]; 72 h exposure, 291 K, MTT): 8.98 ± 1.51 µg/mL (≈ 35.9 µM); IC50 [4, 9]: 35.9 ± 6.01 µM; IC50 to MCF-7 ([5]; 72 h exposure, 311 K, MTT): 14.50 ± 1.95 µg/mL (≈ 57.9 µM); IC50 [5, 10]: 57.9 ± 7.76 µM
Oc1ccc(C(c2ccc(O)cc2)(C(F)(F)F)C(F)(F)F)cc1 [BPAF, bisphenol AF] | 0.409±0.002 | 1.007±0.318 10^-2 h^-1 | 9.957±0.755 10^-4 h^-1 | <0.01 10^-5 h^-1 | 0.315±0.007 | <0.001 | 2.609±0.521 10^-2 h^-1 | 13.80±2.684 10^-4 h^-1 | <0.01 10^-5 h^-1 | 0.272±0.010 | 0.068±0.002 | 0.794±0.230 10^-2 h^-1 | 5.983±0.498 10^-4 h^-1 | 6.314±0.606 10^-5 h^-1 | 0.465 | 1.154 | 1.933 | 0.24 | 1.458 | 1.14 | Fvs, very slow fraction ([1]; cold-I, pH 7.5, 291 K): 0.003±0.001; HI, hysteresis index ([2]; warm-I): <0; HI, hysteresis index ([2]; water): 0.326; n, surface heterogeneity constant (desorption) ([2]; water (Table 2)): 1.155; IC50 [4, 11]: 1.15 ± 0.18 µg/mL; Cytotoxicity (proliferation reduction), L8824 [4, 12]: 46.31%; Cytotoxicity (proliferation reduction), L8824 [4, 13]: 32.70%; IC50 [5, 14]: 2.65 ± 1.34 µg/mL; Cytotoxicity (proliferation reduction), MCF-7 [5, 12]: 36.87%; Cytotoxicity (proliferation reduction), MCF-7 [5, 13]: 24.19%; IC50 [5, 10]: 7.87 ± 3.98 µM
CC(C)(c1ccc(O)cc1)c1ccc(O)cc1 [BPA, bisphenol A] | 0.395±0.003 | 0.809±0.302 10^-2 h^-1 | 10.90±0.407 10^-4 h^-1 | 9.442±0.716 10^-5 h^-1 | 0.303±0.046 | 0.019±0.003 | 2.163±0.456 10^-2 h^-1 | 11.40±0.898 10^-4 h^-1 | 9.069±0.647 10^-5 h^-1 | 0.284±0.004 | 0.076±0.004 | 0.746±0.206 10^-2 h^-1 | 5.979±0.555 10^-4 h^-1 | 6.997±0.788 10^-5 h^-1 | 0.398 | 1.218 | 1.033 | 0.19 | 0.801 | 1.21 | Fvs, very slow fraction ([1]; cold-I, pH 7.5, 291 K): 0.043±0.005; HI, hysteresis index ([2]; warm-I): <0; HI, hysteresis index ([2]; water): 0.289; n, surface heterogeneity constant (desorption) ([2]; water (Table 2)): 1.512; IC50 ([4]; Hepatocyte, 72 h, read-out: IC50 to L8824): 16.2 µM and 3.7 µg/mL; Cytotoxicity (proliferation reduction), L8824 [4, 12]: 29.75%; Cytotoxicity (proliferation reduction), L8824 [4, 13]: 20.08%; IC50 ([5]; Homo sapiens, MCF7, 72 h, read-out: IC50 to MCF-7): 36.9 µM and 8.42 µg/mL; Cytotoxicity (proliferation reduction), MCF-7 [5, 12]: 21.75%; Cytotoxicity (proliferation reduction), MCF-7 [5, 13]: 12.36%; log Dow [7]: 3.32
CCC(C)(c1ccc(O)cc1)c1ccc(O)cc1 [BPB, bisphenol B] | 0.456±0.005 | 0.864±0.209 10^-2 h^-1 | 10.80±0.737 10^-4 h^-1 | 7.718±0.488 10^-5 h^-1 | 0.308±0.003 | 0.010±0.001 | 2.479±0.452 10^-2 h^-1 | 18.90±2.818 10^-4 h^-1 | <0.01 10^-5 h^-1 | 0.293±0.006 | 0.046±0.002 | 0.777±0.285 10^-2 h^-1 | 6.751±0.274 10^-4 h^-1 | 6.992±0.534 10^-5 h^-1 | 0.428 | 1.179 | 1.542 | 0.23 | 1.182 | 1.16 | Fvs, very slow fraction ([1]; cold-I, pH 7.5, 291 K): 0.059±0.001; HI, hysteresis index ([2]; warm-I): <0; HI, hysteresis index ([2]; water): 0.304; n, surface heterogeneity constant (desorption) ([2]; water (Table 2)): 1.237; IC50 [4, 11]: 2.34 ± 0.23 µg/mL; Cytotoxicity (proliferation reduction), L8824 [4, 12]: 36.95%; Cytotoxicity (proliferation reduction), L8824 [4, 13]: 26.25%; IC50 [4, 9]: 9.67 ± 0.92 µM; IC50 [5, 14]: 21.6 µM and 5.25 µg/mL; Cytotoxicity (proliferation reduction), MCF-7 [5, 12]: 29.53%; Cytotoxicity (proliferation reduction), MCF-7 [5, 13]: 18.79%
Oc1ccc(Cc2ccc(O)cc2)cc1 [BPF, bisphenol F] | 0.335±0.002 | 0.662±0.241 10^-2 h^-1 | 6.906±0.579 10^-4 h^-1 | 2.367±0.112 10^-5 h^-1 | 0.308±0.003 | 0.005±0.001 | 1.744±0.373 10^-2 h^-1 | 9.877±1.415 10^-4 h^-1 | 5.778±0.325 10^-5 h^-1 | 0.371±0.004 | 0.051±0.002 | 0.619±0.179 10^-2 h^-1 | 6.659±0.441 10^-4 h^-1 | <0.01 10^-5 h^-1 | 0.388 | 1.186 | 0.720 | 0.16 | 0.575 | 1.13 | HI, hysteresis index ([2]; warm-I): <0; HI, hysteresis index ([2]; water): 0.252; n, surface heterogeneity constant (desorption) ([2]; water (Table 2)): 1.594; IC50 to L8824 ([4]; 72 h exposure, 291 K, MTT): 2.26 ± 0.43 µg/mL (≈ 11.3 µM); Cytotoxicity (proliferation reduction), L8824 [4, 12]: 33.24%; Cytotoxicity (proliferation reduction), L8824 [4, 13]: 27.15%; IC50 [4, 9]: 11.3 ± 2.12 µM; IC50 to MCF-7 ([5]; 72 h exposure, 311 K, MTT): 6.39 ± 0.34 µg/mL (≈ 31.9 µM); Cytotoxicity (proliferation reduction), MCF-7 [5, 12]: 26.54%; Cytotoxicity (proliferation reduction), MCF-7 [5, 13]: 20.83%; IC50 [5, 10]: 31.9 ± 1.69 µM; desorbed concentration, Warm-I [8]: 0.59 mg/L; log Dow [7]: 2.80
